The full list was thinned out, with hits kept by preference.
ALR inh: blocks human ALR sulfhydryl oxidase activity. inhibition, % (concentration not given with the values). purified ALR, DTT oxidation, H2O2 HRP-luminol luminescence. 290,000 tested, 3.8% active;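 active = mean replicate inhibition above about 79%, with every replicate also reaching it, limit read from the data; inconclusive = only one of the two criteria met; inactive = mean below limit and not every replicate reaching it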
Target sequence (P55789 whole entry, looked up): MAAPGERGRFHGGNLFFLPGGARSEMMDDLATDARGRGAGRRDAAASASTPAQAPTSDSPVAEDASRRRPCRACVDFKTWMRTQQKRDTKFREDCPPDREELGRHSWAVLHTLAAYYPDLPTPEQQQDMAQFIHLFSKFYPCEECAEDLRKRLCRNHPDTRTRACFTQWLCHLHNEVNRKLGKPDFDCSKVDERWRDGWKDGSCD
N-glyco inh: N-linked glycosylation inhibition | 360,000 tested, 0.23% active | reporter increase, % at 12.5 µM | D54 ERlucT glycosylation luciferase reporter, 24 h; percent of 100 nM tunicamycin response;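 active = mean luciferase reporter signal, scaled so untreated is 0 and the glycosylation-blocking control 100, at or above a set limit in every replicate; inconclusive = mean reaches the limit but not every replicate does; inactive = mean below the limit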;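 also: luciferase carries N-glycosylation sites so blocking glycosylation raises the light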
T cell HTS: T cell immune modulation candidate. 2C CD8+ T cell-vesicle binding, flow cytometry; hits give low values. response (vesicle binding), % at 7 µM. 330,000 tested, 0.068% active;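 active = response, share of CD8 T cells binding vesicles, and their 90th percentile fluorescence all below set limits, cut at about 80% in these data, passing the limit was not always enough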;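 also: values below 100% mean blocked vesicle binding to the CD8+ T cells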
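incubation = binding step 1.5 h, 37 °C, antibody labelling 20 min, ice | test system = 2C mouse CD8+ T cells | read-out basis = percent CD8+ FL2 mean versus row control | controls = Peptide-free naked vesicles (low) and QL9 vesicles with 0.7% DMSO vehicle (high) | detection = flow cytometry of vesicle-bound cells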
Numbers stand for hits.

O=C1NC(Cc2ccccc2)c2nc3cc(F)c(F)cc3c(=O)n2-c2ncccc21 (configuration not stated) was read as N-glyco inh inactive.
COc1cc(/C=C(/NC(=O)c2ccccc2)C(=O)Nc2ccc(O)cc2)c([N+](=O)[O-])cc1OC was read as ALR inh 99, N-glyco inh inactive and T cell HTS inactive.
For N#C/C(=C\c1cccnc1)c1nc2ccccc2[nH]1 the results were ALR inh inactive, N-glyco inh 42 and T cell HTS inactive.
CC(C(=O)N1CCCC1)N(C)CC(=O)Nc1cccc(F)c1 (configuration not stated) was read as ALR inh inactive, N-glyco inh inactive and T cell HTS inactive.
Screening CCC1(c2ccc(F)cc2)NC(=O)N(CC(=O)Nc2ccc(C)c(S(=O)(=O)N3CCOCC3)c2)C1=O (configuration not stated) returned ALR inh inactive, N-glyco inh inactive and T cell HTS inactive.
Screening Cc1ccc(NC2CCCN(C(=O)CSc3ccncc3)C2)cc1C (configuration not stated) returned ALR inh 98, N-glyco inh inactive and T cell HTS inactive.
`COc1ccc(-c2nc(CS(=O)CC(=O)NCc3ccc4c(c3)OCO4)c(C)o2)cc1` (configuration not stated) gave ALR inh 98.9, N-glyco inh inactive and T cell HTS inactive.
COc1cc(Nc2nc(-c3ccccc3)c3cc(C)ccc3n2)cc(OC)c1OC was read as N-glyco inh inactive and T cell HTS inactive.
Screening COc1cc([C@H]2[C@@H]3CCCC[C@]3(O)CCN2CC(=O)Nc2ccc(C)cc2)ccc1O returned ALR inh inactive, N-glyco inh inactive and T cell HTS inactive.
CCOC(=O)c1ccc(N=c2sc(C(=O)OC)cc(=O)n2Cc2ccco2)cc1 was read as ALR inh inactive, N-glyco inh 56 and T cell HTS inactive.
Screening CC(CCc1ccccc1)NC(=O)/C=C/c1ccc(F)cc1 (configuration not stated) returned ALR inh inactive and T cell HTS inactive.
C#CCOC(=O)c1ccccc1C(=O)n1nnc2ccccc21 was read as ALR inh 97, N-glyco inh inactive and T cell HTS inactive.
`Cc1cccc(NC(=S)NNC(=O)CCn2nc(C)c([N+](=O)[O-])c2C)c1` gave ALR inh inactive, N-glyco inh inactive and T cell HTS inactive.
For Cc1ccccc1OCC(=O)Nc1cnn(CCCC(=O)O)c1 the results were ALR inh inactive, N-glyco inh inactive and T cell HTS inactive.
O=C(CCc1nc2ccccc2c(=O)[nH]1)N1CCN(S(=O)(=O)c2ccc(F)cc2)CC1 was read as ALR inh inactive, N-glyco inh inactive and T cell HTS inactive.
`COc1cc(CNn2c(C)n[nH]c2=S)cc(Cl)c1OCC(=O)NC(C)(C)C` gave ALR inh inactive, N-glyco inh inactive and T cell HTS inactive.
Screening Cc1ccc(C)c(OCC(O)CN2CCN(CCN3C(=O)c4cccc5cccc(c45)C3=O)CC2)c1 (configuration not stated) returned ALR inh inactive, N-glyco inh 57 and T cell HTS inactive.
`COc1ccc(/C=N/N=C2\CC3CCC2(C)C3(C)C)cc1O` (configuration not stated) gave ALR inh inactive, N-glyco inh inactive and T cell HTS inactive.
Screening CCOc1cccc(CN2CCCC(C(=O)Nc3ccc(-c4ccn[nH]4)cc3)C2)c1O (configuration not stated) returned ALR inh 80, N-glyco inh inactive and T cell HTS inactive.
`CC(NC(=O)c1cccs1)C(c1cccs1)N1CCN(c2ccccc2)CC1` (configuration not stated) gave ALR inh inactive, N-glyco inh inactive and T cell HTS inactive.
Screening O=C(C1CCN(S(=O)(=O)c2ccc(Cl)s2)CC1)N1CCN(c2ccccc2)CC1 returned N-glyco inh inactive.
For Cc1cc(-c2ccccc2)c2ccc(NC(=O)C(C)(C)C)nc2n1 the results were ALR inh inactive, N-glyco inh inactive and T cell HTS inactive.
Cc1ccccc1NC(=O)CCCC(=O)c1ccccc1 was read as ALR inh inactive, N-glyco inh inactive and T cell HTS inactive.
COc1ccc(C(=O)COC(=O)c2sccc2C)cc1OC was read as ALR inh inactive, N-glyco inh inactive and T cell HTS inactive.
For Oc1ccc(Cc2ccc(Cl)cc2)c(O)c1 the results were ALR inh 97, N-glyco inh inactive and T cell HTS inactive.
Screening O=C(NCCN1CCOCC1)/C(=C/c1ccc(Cl)cc1)NC(=O)c1ccccc1 returned ALR inh inactive, N-glyco inh inactive and T cell HTS inactive.
Screening CCCCN(C(=O)C1CC(=O)N(c2ccc(OC)cc2OC)C1)c1c(N)n(CC(C)C)c(=O)[nH]c1=O (configuration not stated) returned ALR inh inactive, N-glyco inh inactive and T cell HTS inactive.
For COc1ccc(N2CCN(CCCNC(=O)CCC(=O)N3CCOc4ccc(Cl)cc43)CC2)cc1 the results were ALR inh 99, N-glyco inh inactive and T cell HTS inactive.

High-throughput results as filed in PubChem.
